Measured values of several laboratories.
Target: Protein kinase C gamma type (PRKCG, Homo sapiens, UniProt P05129)

SMILES	assay	setting	quantity	value
CCCS(=O)(=O)Nc1ccc(F)c(C(=O)c2c[nH]c3ncc(-c4ccc(Cl)cc4)cc23)c1F	enzyme activity, inhibitor	1 µM	inhibition	< 20%
COc1cc(Nc2cnc(C#N)c(O[C@H](C)CN(C)C)n2)ncc1-c1cnn(C)c1	enzyme activity, inhibitor, radiometric	10 µM	remaining activity	80%
COc1cc(Cl)c(C(=O)N[C@@H](CN[C@H]2CC[C@@H](N)CC2)Cc2ccc(C#N)cc2)cc1-c1ccc(CN[C@H](C)c2ccc(C)cc2)o1	enzyme activity, inhibitor	1 µM	remaining activity	98%
O=C1NC(=O)c2cc(Nc3ccc(F)cc3)c(Nc3ccc(F)cc3)cc21	cell-free assay	0.5 µM	remaining signal	102%
Cc1cnc(NC2CCOCC2)nc1-n1cnc(C(=O)NC(CN)c2cc(F)cc(Cl)c2)c1 (stereo not shown)	enzyme activity, inhibitor, radiometric	1 µM	remaining activity	85%
CC/C(=N\NC(=O)NCc1cccc(O)c1)c1ccc(O)c(C)c1O	enzyme activity, inhibitor	0.1 µM	inhibition	3.6%
O=C(Nc1cnn(-c2csc(C(=O)NC3COC3)c2)c1)Nc1ccccc1Cl	enzyme activity, inhibitor	5 µM	remaining activity	98%
FC(F)(F)Oc1cccc(-c2cnc3ccc(-c4ccncc4)nn23)c1	enzyme activity, inhibitor, radiometric	5 µM	activity vs control	76%
Cc1cc(NC(=O)c2cccc3cc(-c4cccc5[nH]nc(N)c45)ccc23)ccc1F	enzyme activity, inhibitor	0.1 µM	activity vs control	92%
CCN(CC)c1ccc(C2=NNC(=O)CC2C)cc1[N+](=O)[O-] (stereo not shown)	enzyme activity, inhibitor	10 µM	remaining activity	96%
Cc1ccc(Nc2nccc(N(C)c3ccc4c(C)n(C)nc4c3)n2)cc1S(N)(=O)=O	enzyme activity, inhibitor	10 µM	inhibition	45%
COc1cc(/C=C/C(=O)CC(=O)/C=C/c2ccc(O)c(OC)c2)ccc1O	enzyme activity, inhibitor	1 µM	activity vs control	85%
COc1cc2ncnc(Nc3ccc(Oc4ccccc4)c(C)c3C)c2cc1OC	enzyme activity, inhibitor	1 µM	inhibition	1%
Cc1ccc(NC(=O)c2ccc(C)c(C(F)(F)F)c2)cc1C#Cc1nn(C2CCC(O)CC2)c2ncnc(N)c12 (stereo not shown)	cell-free assay	10 µM	remaining signal	90%
CC(C)c1ccc(NC(=O)c2cccs2)c(-c2nc3ccccc3[nH]c2=O)c1	enzyme activity, inhibitor	1 µM	activity vs control	106%
CC(C)(C)c1nc(-c2cccc(NS(=O)(=O)c3c(F)cccc3F)c2F)c(-c2ccnc(N)n2)s1	enzyme activity, inhibitor, radiometric	1 µM	remaining activity	102%
